ChEMBL document CHEMBL4619796, “Discovery of 3-Quinazolin-4(3H)-on-3-yl-2,N-dimethylpropanamides as Orally Active and Selective PI3Kα Inhibitors” (ACS Med Chem Lett, 2020)
The source made the active and inactive calls. The calls are words filed in the database; no cut-off is given here.

How the values were obtained:
[1] = Inhibition of PI3K in human MCF7 cells assessed as reduction in AKT phosphorylation at residue S473 incubated for 2 hrs followed by insulin addition by ELISA; assay type: cell-based; details: MCF7, 2 h
Homo sapiens [2] = organism: Homo sapiens; test: (§1) Selectivity ratio of IC50 for PI3Kgamma (unknown origin) using PIP2:3PS peptide as substrate preincubated for 15 mins followed by ATP addition at Km concentration and further incubated for 120 mins by ADP-Glo assay to IC50 for PI3Kalpha (unknown origin) using PIP2:3PS peptide as substrate preincubated for 15 mins followed by ATP addition at Km concentration and further incubated for 150 mins by ADP-Glo assay
[3] = target: Phosphatidylinositol 4,5-bisphosphate 3-kinase catalytic subunit alpha isoform (Homo sapiens, UniProt P42336); test: Inhibition of PI3Kalpha (unknown origin) using PIP2:3PS peptide as substrate preincubated for 15 mins followed by ATP addition at Km concentration and further incubated for 150 mins by ADP-Glo assay
Homo sapiens [4] = organism: Homo sapiens; test: as §1, with “PI3Kbeta” for “PI3Kgamma”
Homo sapiens [5] = organism: Homo sapiens; test: as §1, with “PI3Kdelta” for “PI3Kgamma”
[6] = Oral bioavailability in BALB/c mouse at 10 mg/kg by HPLC analysis; assay type: ADME, organism-based; details: in vivo
[7] = Clearance in BALB/c mouse at 1 mg/kg, […] by HPLC analysis; assay type: ADME, organism-based; details: in vivo
SK-OV-3 = test: Antitumor activity against human SKOV3 cells xenografted in BALB/c nude mouse assessed as tumor growth inhibition at 10 to 100 mg/kg, po via gavage administered once daily and measured after 28 days by caliper method; assay type: functional, organism-based
Outline: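 SKOV-3 ovarian carcinoma subcutaneous xenografts in mice. Oral gavage once daily for 28 days at 10, 30 and 100 mg kg–1 day–1. Read-out is tumor growth inhibition.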

[8] = Cmax in BALB/c mouse at 10 mg/kg, po by HPLC analysis; assay type: ADME, organism-based; parameters: dose 10 mg/kg, route oral; details: in vivo
[9] = Dose normalized AUC (0 to last) in BALB/c mouse at 10 mg/kg, po by HPLC analysis; assay type: ADME, organism-based; details: in vivo
BT-474 [10] = test: Antitumor activity against PI3KCA mutant human BT474 cells xenografted in BALB/c nude mouse assessed as tumor growth inhibition at 10 to 20 mg/kg, po administered once daily for 21 days by caliper method; assay type: functional, organism-based
Outline: (§2)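 BT-474 (PIK3CA mutant human breast ductal carcinoma) subcutaneous xenografts in Balb/c nude mice. Oral dosing once daily for 21 days. Vehicle 0.5% MC + 0.2% Tween 80. Read-out is tumor growth inhibition.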

[11] = Toxicity in BALB/c nude mouse xenografted with PI3KCA mutant human BT474 cells at 30 mg/kg, po administered once daily; assay type: organism-based, BT-474; details: in vivo
Outline: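 Balb/c nude mice bearing BT-474 subcutaneous xenografts. Oral dosing at 30 mg/kg once daily.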

BT-474 [12] = test: Antitumor activity against PI3KCA mutant human BT474 cells xenografted in BALB/c nude mouse assessed as tumor growth inhibition at 30 mg/kg, po administered once daily for 21 days by caliper method relative to control; assay type: functional; details: BT-474, po, 504 h, read-out: TGI; outline: as §2
BT-474 [13] = test: Antitumor activity against PI3KCA mutant human BT474 cells xenografted in BALB/c nude mouse assessed as tumor growth inhibition at 30 mg/kg, po administered once daily and measured after 30 days by caliper method relative to control; assay type: functional; details: BT-474, po, 720 h, read-out: TGI

Sequence of Phosphatidylinositol 4,5-bisphosphate 3-kinase catalytic subunit alpha isoform (P42336 whole entry, canonical isoform): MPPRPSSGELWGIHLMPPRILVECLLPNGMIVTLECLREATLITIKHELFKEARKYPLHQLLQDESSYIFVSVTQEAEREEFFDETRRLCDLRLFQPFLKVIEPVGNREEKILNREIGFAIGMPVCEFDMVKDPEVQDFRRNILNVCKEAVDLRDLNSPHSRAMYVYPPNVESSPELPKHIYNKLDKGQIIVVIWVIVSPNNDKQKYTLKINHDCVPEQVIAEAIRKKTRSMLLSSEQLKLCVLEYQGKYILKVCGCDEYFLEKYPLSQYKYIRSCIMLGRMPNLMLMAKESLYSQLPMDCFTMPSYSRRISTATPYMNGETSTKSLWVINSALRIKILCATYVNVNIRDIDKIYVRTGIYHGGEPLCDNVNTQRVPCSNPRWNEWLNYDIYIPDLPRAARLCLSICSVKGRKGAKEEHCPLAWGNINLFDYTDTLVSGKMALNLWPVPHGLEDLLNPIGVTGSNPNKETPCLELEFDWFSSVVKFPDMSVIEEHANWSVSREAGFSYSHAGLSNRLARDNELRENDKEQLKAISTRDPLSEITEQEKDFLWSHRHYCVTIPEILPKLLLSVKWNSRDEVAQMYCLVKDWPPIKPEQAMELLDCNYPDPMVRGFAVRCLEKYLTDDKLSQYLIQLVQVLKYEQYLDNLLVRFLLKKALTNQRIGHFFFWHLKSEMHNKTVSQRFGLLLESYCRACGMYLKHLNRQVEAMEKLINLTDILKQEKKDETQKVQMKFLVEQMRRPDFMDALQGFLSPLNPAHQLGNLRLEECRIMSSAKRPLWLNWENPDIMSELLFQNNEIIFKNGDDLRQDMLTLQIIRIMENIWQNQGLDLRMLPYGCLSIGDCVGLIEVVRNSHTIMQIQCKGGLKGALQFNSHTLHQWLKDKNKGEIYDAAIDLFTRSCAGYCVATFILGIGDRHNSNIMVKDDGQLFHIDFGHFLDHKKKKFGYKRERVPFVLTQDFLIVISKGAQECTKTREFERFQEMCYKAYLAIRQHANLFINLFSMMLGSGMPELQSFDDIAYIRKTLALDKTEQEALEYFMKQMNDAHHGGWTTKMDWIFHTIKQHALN

Compound	IC50 [1]	Ratio IC50 (Homo sapiens [2])	IC50 [3]	Ratio IC50 (Homo sapiens [4])	Ratio IC50 (Homo sapiens [5])	bioavailability [6]	CL/F [7]	Cmax [8]	AUClast/dose [9]	TGI (SK-OV-3)	TGI (BT-474 [10])	Activity [11]	inhibition in vivo at 30 mg/kg (BT-474 [12])	inhibition in vivo at 30 mg/kg (BT-474 [13])
CCC(CC)NC(=O)[C@H](C)Cn1cnc2ccc(-c3cnc(OC)c(NS(=O)(=O)c4ccc(F)cc4Cl)c3)cc2c1=O	373 nM	7.92	19.6 nM	259	3.11									
CNC(=O)[C@H](C)Cn1cnc2ccc(-c3cnc(CO)c(NS(=O)(=O)c4ccc(F)cc4Cl)c3)cc2c1=O	> 1000 nM	12.5	30 nM	> 334	17.9									
CCc1ncc(-c2ccc3ncn(C[C@@H](C)C(=O)NC)c(=O)c3c2)cc1NS(=O)(=O)c1ccc(F)cc1Cl	347 nM	14.4	6 nM	309	13.8									
COc1ncc(-c2ccc3ncn(C[C@@H](C)C(=O)NC4CC4)c(=O)c3c2)cc1NS(=O)(=O)c1ccc(F)cc1Cl	170 nM	5.44	2.7 nM	224	2.61									
CNC(=O)[C@H](C)Cn1cnc2ccc(-c3cnc(C)c(NS(=O)(=O)c4ccc(F)cc4Cl)c3)cc2c1=O	397 nM	21	3 nM	406	17									
COc1ncc(-c2ccc3ncn(C[C@@H](C)C(=O)NCC(C)C)c(=O)c3c2)cc1NS(=O)(=O)c1ccc(F)cc1Cl	81.1 nM	6.38	8 nM	424	3.03									
COCCNC(=O)[C@H](C)Cn1cnc2ccc(-c3cnc(OC)c(NS(=O)(=O)c4ccc(F)cc4Cl)c3)cc2c1=O	72 nM	9.22	4.9 nM	229	6.06			9.13 µM	723 nM.hr/(mg/kg)					
COc1ncc(-c2ccc3ncn(C[C@@H](C)C(=O)NCCO)c(=O)c3c2)cc1NS(=O)(=O)c1ccc(F)cc1Cl	339 nM	6.34	1.7 nM	151	6.8									
CNC(=O)[C@H](C)Cn1cnc2ccc(-c3cnc(OC)c(NS(=O)(=O)c4cccc(C(F)(F)F)c4)c3)cc2c1=O	87.1 nM	10.4	4.4 nM	155	5.79	9%	9 mL/min/kg	24.7 µM	2020 nM·h				41.1%	
COc1ncc(-c2ccc3ncc(NC(=O)N4CCC[C@H]4C(N)=O)c(=O)n3c2)cc1NS(=O)(=O)c1ccc(F)cc1Cl	188 nM	7.4	0.5 nM	130	3.4									
Cc1nc(NC(=O)N2CCC[C@H]2C(N)=O)sc1-c1ccnc(C(C)(C)C(F)(F)F)c1 [ALPELISIB]														80.2%
COc1ncc(-c2ccc3ncn(C[C@@H](C)C(=O)NC4CCC4)c(=O)c3c2)cc1NS(=O)(=O)c1ccc(F)cc1Cl	80.4 nM	3.27	8.4 nM	186	2.12			4.73 µM	302 nM·h					
COc1ncc(-c2ccc3ncn(C[C@@H](C)C(=O)NCCF)c(=O)c3c2)cc1NS(=O)(=O)c1ccc(F)cc1Cl	67.4 nM	7.41	2.5 nM	162	7.61									
COc1ncc(-c2ccc3ncn(C[C@@H](C)C(=O)NC(C)C)c(=O)c3c2)cc1NS(=O)(=O)c1ccc(F)cc1Cl	61.5 nM	9.87	6.9 nM	107	3.41									
CNC(=O)[C@H](C)Cn1cnc2ccc(-c3cnc(OC)c(NS(=O)(=O)c4c(C)noc4C)c3)cc2c1=O		10	4.3 nM	146	4.52									
COc1ncc(-c2ccc3ncn(CC(N)C(N)=O)c(=O)c3c2)cc1NS(=O)(=O)c1ccc(F)cc1Cl (racemic)	134 nM	7.39		33.9	4.75									

Continued by falling IC50 [1], values first:

IC50 [1]	Ratio IC50 (Homo sapiens [2])	IC50 [3]	Ratio IC50 (Homo sapiens [4])	Ratio IC50 (Homo sapiens [5])	bioavailability [6]	CL/F [7]	Cmax [8]	AUClast/dose [9]	Compound	TGI (SK-OV-3)	TGI (BT-474 [10])	Activity [11]	inhibition in vivo at 30 mg/kg (BT-474 [12])	inhibition in vivo at 30 mg/kg (BT-474 [13])
56.1 nM	9.87	5.5 nM	107	3.41					COc1ncc(-c2ccc3ncn(C[C@@H](C)C(=O)NCC(F)(F)F)c(=O)c3c2)cc1NS(=O)(=O)c1ccc(F)cc1Cl					
40.5 nM	6.28	3.5 nM	187	5.63					CCNC(=O)[C@H](C)Cn1cnc2ccc(-c3cnc(OC)c(NS(=O)(=O)c4ccc(F)cc4Cl)c3)cc2c1=O					
39.9 nM	3.61		14.4	0.35					COc1ncc(-c2ccc3ncn(CC4(C(N)=O)CC4)c(=O)c3c2)cc1NS(=O)(=O)c1ccc(F)cc1Cl					
19 nM	12.3	3.4 nM	106	9.16			5 µM	1370 nM·h	CNC(=O)[C@H](C)Cn1cnc2ccc(-c3cnc(OC)c(NS(=O)(=O)c4ccc(F)cc4)c3)cc2c1=O					
17.1 nM	7.38	2 nM	83.2	5.03	56.2%	9.8 mL/min/kg	4.45 µM	1631 nM.hr/(mg/kg)	COc1ncc(-c2ccc3ncn(C[C@@H](C)C(N)=O)c(=O)c3c2)cc1NS(=O)(=O)c1ccc(F)cc1Cl	inactive				
16.8 nM	3.94	1.2 nM	59	3.34					COc1ncc(-c2ccc3ncn(CCC(N)=O)c(=O)c3c2)cc1NS(=O)(=O)c1ccc(F)cc1Cl					
13.4 nM	10.8	2.1 nM	131	5.38			37 µM	6260 nM·h	CNC(=O)[C@H](C)Cn1cnc2ccc(-c3cnc(OC)c(NS(=O)(=O)c4ccc(Cl)cc4Cl)c3)cc2c1=O		inactive	Toxic		
10.9 nM	11.7	0.5 nM	115	2.08					CNC(=O)[C@H](C)Cn1cnc2ccc(-c3cnc(OC)c(NS(=O)(=O)c4sc(C)nc4C)c3)cc2c1=O					
0.45 nM	8.87	1.1 nM	175	11.6			24 µM	5700 nM·h	CNC(=O)[C@H](C)Cn1cnc2ccc(-c3cnc(OC)c(NS(=O)(=O)c4cccc(Cl)c4Cl)c3)cc2c1=O		inactive	Toxic		
